Measurements from ChEMBL document CHEMBL3352338, “Development and biological evaluation of potent and selective c-KIT(D816V) inhibitors” (J Med Chem, 2014).

Key:
[1] = Cell cycle arrest in human HMC-1.2 cells assessed as accumulation at sub-G1 phase after 24 hrs by flow cytometric analysis; format: functional, cell-based
Method in brief: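 HMC-1.2 cells exposed to increasing concentrations for 24 h; cell cycle distribution (SubG1/G1 fraction) measured by flow cytometry.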

[2] = molecular target: Phosphatidylinositol 4,5-bisphosphate 3-kinase catalytic subunit alpha isoform (Homo sapiens, UniProt P42336); experiment: Inhibition of PI3Kalpha (unknown origin)
Sequence of Phosphatidylinositol 4,5-bisphosphate 3-kinase catalytic subunit alpha isoform (P42336 whole entry, canonical isoform): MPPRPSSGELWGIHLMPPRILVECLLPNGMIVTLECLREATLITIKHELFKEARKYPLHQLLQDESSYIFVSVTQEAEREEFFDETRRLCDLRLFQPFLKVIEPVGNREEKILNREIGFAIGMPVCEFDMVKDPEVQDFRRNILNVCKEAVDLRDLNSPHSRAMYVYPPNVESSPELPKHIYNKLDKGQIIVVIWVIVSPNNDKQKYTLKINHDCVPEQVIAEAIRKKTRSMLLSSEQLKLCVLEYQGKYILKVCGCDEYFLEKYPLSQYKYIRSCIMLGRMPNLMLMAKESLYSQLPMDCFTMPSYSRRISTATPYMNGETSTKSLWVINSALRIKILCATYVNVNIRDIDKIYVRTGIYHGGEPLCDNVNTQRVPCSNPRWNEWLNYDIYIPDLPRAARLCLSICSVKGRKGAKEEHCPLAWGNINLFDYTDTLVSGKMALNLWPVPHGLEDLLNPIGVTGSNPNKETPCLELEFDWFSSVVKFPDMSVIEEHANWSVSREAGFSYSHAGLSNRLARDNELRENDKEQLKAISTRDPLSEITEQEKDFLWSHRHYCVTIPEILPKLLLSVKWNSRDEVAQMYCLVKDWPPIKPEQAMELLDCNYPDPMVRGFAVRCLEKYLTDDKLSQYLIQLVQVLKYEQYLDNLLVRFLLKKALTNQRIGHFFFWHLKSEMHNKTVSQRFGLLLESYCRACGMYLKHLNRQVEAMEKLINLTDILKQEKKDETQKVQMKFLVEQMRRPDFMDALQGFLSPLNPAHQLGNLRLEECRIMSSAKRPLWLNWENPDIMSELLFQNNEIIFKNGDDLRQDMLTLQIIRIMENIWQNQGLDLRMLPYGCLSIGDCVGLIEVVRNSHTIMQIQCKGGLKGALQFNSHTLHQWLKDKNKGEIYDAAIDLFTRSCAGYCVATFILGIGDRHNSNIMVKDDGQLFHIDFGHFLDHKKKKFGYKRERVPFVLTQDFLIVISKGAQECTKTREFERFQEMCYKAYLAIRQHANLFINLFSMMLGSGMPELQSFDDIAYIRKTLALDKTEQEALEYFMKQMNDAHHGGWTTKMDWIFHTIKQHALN

IC50 [2]: > 10 µM
Structure (SMILES): COc1ccc(-c2cnc3[nH]cc(-c4ccc(OC)c(OC)c4)c3c2)cc1OC
inhibition [1]: Dose-dependent effect
